Values joined by “and” are separate entries in the source; they are usually repeats but may differ in a detail not shown here. Equal values may be shown once.
System: HEK-293T
Test: Multiplex assay against HEK293T
Assay type: toxicity, cell-based
Settings: human, number of replicates 2
Method in brief: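 Tubulin, mitochondrial-mass and membrane-permeability phenotypes are per cents of healthy-nucleus cells. Cells were gated by CellPathfinder machine learning into Hoechst high-intensity objects or normal cells, normal cells into healthy, pyknosed or fragmented nuclei, and pyknosed cells into mitotic or apoptotic. Before that, live cells stained at seeding with Hoechst33342, BioTracker Green Microtubule Cytoskeleton Dye, MitoTracker Red and Annexin V Alexa Fluor 680 were imaged on a CQ1 microscope at 37°C and 5% CO2 after compound addition.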

[1] = 12 h, 1 µM, compound concentration 1 uM
[2] = 12 h, 10 µM, compound concentration 10 uM
[3] = 24 h, 1 µM, compound concentration 1 uM
[4] = 24 h, 10 µM, compound concentration 10 uM
[5] = 48 h, 1 µM, compound concentration 1 uM
[6] = 48 h, 10 µM, compound concentration 10 uM

## c1ccc2c(-c3coc4cc(-c5ccc(N6CCNCC6)cc5)cnc34)ccnc2c1
[1]
  Population Apoptotic (%): 49% and 54%
  Population Healthy Nuclei (%): 84% and 87%
  Population Mitotic Cells (%): 50% and 45%
  Population Normal (%): 94%
  Population Pyknosed Nuclei (%): 13% and 10%
  Population Tubulin-Different-Phenotype (%): 46% and 49%
  Total Cell Count: 595 and 552
[2]
  Population Apoptotic (%): 75% and 58%
  Population Healthy Nuclei (%): 32% and 33%
  Population Mitotic Cells (%): 24% and 41%
  Population Normal (%): 82% and 84%
  Population Pyknosed Nuclei (%): 59%
  Population Tubulin-Different-Phenotype (%): 86% and 81%
  Total Cell Count: 394 and 507
[3]
  Population Apoptotic (%): 36% and 45%
  Population Healthy Nuclei (%): 88% and 87%
  Population Mitotic Cells (%): 63% and 54%
  Population Normal (%): 95% and 93%
  Population Pyknosed Nuclei (%): 9%
  Population Tubulin-Different-Phenotype (%): 34% and 40%
  Total Cell Count: 920 and 770
[4]
  Population Apoptotic (%): 85% and 72%
  Population Healthy Nuclei (%): 19% and 24%
  Population Mitotic Cells (%): 14% and 27%
  Population Normal (%): 82% and 80%
  Population Pyknosed Nuclei (%): 71% and 67%
  Population Tubulin-Different-Phenotype (%): 89% and 87%
  Total Cell Count: 387 and 484
[5]
  Population Apoptotic (%): 13% and 18%
  Population Healthy Nuclei (%): 90% and 89%
  Population Mitotic Cells (%): 86% and 81%
  Population Normal (%): 93% and 92%
  Population Pyknosed Nuclei (%): 4% and 5%
  Population Tubulin-Different-Phenotype (%): 18% and 22%
  Total Cell Count: 1932 and 1615
[6]
  Population Apoptotic (%): 90% and 79%
  Population Healthy Nuclei (%): 11% and 23%
  Population Mitotic Cells (%): 9% and 20%
  Population Normal (%): 81% and 79%
  Population Pyknosed Nuclei (%): 74% and 64%
  Population Tubulin-Different-Phenotype (%): 86% and 91%
  Total Cell Count: 372 and 450

## CS(=O)(=O)c1ccc(C(=O)Nc2cc(F)c(F)c(COc3cc(F)c(Br)cc3CN3CC[C@H](O)C3)c2)c(Cl)c1.O=CO
[1]
  Population Apoptotic (%): 60% and 64%
  Population Mitotic Cells (%): 39% and 35%
  Population Normal (%): 90%
  Total Cell Count: 610 and 577
[2]
  Population Apoptotic (%): 90% and 72%
  Population Mitotic Cells (%): 9% and 27%
  Population Normal (%): 91% and 89%
  Total Cell Count: 406 and 397
[3]
  Population Apoptotic (%): 59% and 58%
  Population Mitotic Cells (%): 40% and 41%
  Population Normal (%): 91% and 92%
  Total Cell Count: 921 and 854
[4]
  Population Apoptotic (%): 91% and 78%
  Population Mitotic Cells (%): 8%
  Population Normal (%): 85% and 83%
  Total Cell Count: 392 and 412
[5]
  Population Apoptotic (%): 23% and 44%
  Population Mitotic Cells (%): 76% and 55%
  Population Normal (%): 90% and 89%
  Total Cell Count: 2126 and 1643
[6]
  Population Apoptotic (%): 90% and 83%
  Population Mitotic Cells (%): 10% and 16%
  Population Normal (%): 80% and 81%
  Total Cell Count: 434 and 464

## COC(=O)Nc1nc2c(s1)-c1c(c(-c3cccnc3)nn1-c1ccc(C3(N(C)C)CC3)cc1)CC2.Cl.Cl
[1]
  Population Apoptotic (%): 62% and 58%
  Population Fragmented Nuclei (%): 5% and 1%
  Population Healthy Nuclei (%): 82% and 89%
  Population Hoechst High Intensity Objects (%): 11% and 10%
  Population Membrane Permeable-Phenotype (%): 1%
  Population Mitochondria Different-Phenotype (%): 41% and 51%
  Population Mitotic Cells (%): 37% and 41%
  Population Normal (%): 88% and 89%
  Population Pyknosed Nuclei (%): 12% and 9%
  Population Tubulin-Different-Phenotype (%): 75% and 76%
  Total Cell Count: 359 and 348
[2]
  Population Apoptotic (%): 73% and 64%
  Population Fragmented Nuclei (%): 5%
  Population Healthy Nuclei (%): 75% and 82%
  Population Hoechst High Intensity Objects (%): 17% and 10%
  Population Membrane Permeable-Phenotype (%): 3%
  Population Mitochondria Different-Phenotype (%): 66% and 52%
  Population Mitotic Cells (%): 26% and 35%
  Population Normal (%): 82% and 89%
  Population Pyknosed Nuclei (%): 18% and 11%
  Population Tubulin-Different-Phenotype (%): 90% and 87%
  Total Cell Count: 245 and 351
[3]
  Population Apoptotic (%): 66% and 71%
  Population Fragmented Nuclei (%): 4%
  Population Healthy Nuclei (%): 81% and 82%
  Population Hoechst High Intensity Objects (%): 20% and 17%
  Population Membrane Permeable-Phenotype (%): 2% and 1%
  Population Mitochondria Different-Phenotype (%): 43% and 55%
  Population Mitotic Cells (%): 33% and 28%
  Population Normal (%): 79% and 82%
  Population Pyknosed Nuclei (%): 14% and 12%
  Population Tubulin-Different-Phenotype (%): 81% and 85%
  Total Cell Count: 313 and 342
[4]
  Population Apoptotic (%): 67% and 58%
  Population Fragmented Nuclei (%): 8% and 6%
  Population Healthy Nuclei (%): 70% and 78%
  Population Hoechst High Intensity Objects (%): 15% and 18%
  Population Membrane Permeable-Phenotype (%): 4% and 3%
  Population Mitochondria Different-Phenotype (%): 70% and 52%
  Population Mitotic Cells (%): 32% and 41%
  Population Normal (%): 85% and 81%
  Population Pyknosed Nuclei (%): 21% and 14%
  Population Tubulin-Different-Phenotype (%): 86% and 82%
  Total Cell Count: 240 and 296
[5]
  Population Apoptotic (%): 62%
  Population Fragmented Nuclei (%): 11% and 8%
  Population Healthy Nuclei (%): 81% and 80%
  Population Hoechst High Intensity Objects (%): 23% and 25%
  Population Membrane Permeable-Phenotype (%): 1%
  Population Mitochondria Different-Phenotype (%): 19% and 27%
  Population Mitotic Cells (%): 37%
  Population Normal (%): 76% and 74%
  Population Pyknosed Nuclei (%): 6% and 11%
  Population Tubulin-Different-Phenotype (%): 78% and 76%
  Total Cell Count: 490 and 355
[6]
  Population Apoptotic (%): 64% and 60%
  Population Fragmented Nuclei (%): 8% and 11%
  Population Healthy Nuclei (%): 77% and 80%
  Population Hoechst High Intensity Objects (%): 17% and 20%
  Population Membrane Permeable-Phenotype (%): 3% and 2%
  Population Mitochondria Different-Phenotype (%): 45% and 39%
  Population Mitotic Cells (%): 35% and 40%
  Population Normal (%): 82% and 79%
  Population Pyknosed Nuclei (%): 13% and 8%
  Population Tubulin-Different-Phenotype (%): 80% and 77%
  Total Cell Count: 310 and 354

## CS(=O)(=O)c1ccc(C(=O)Nc2cc(F)cc(COc3cc(F)c(Br)cc3CN3CC[C@H](O)C3)c2)c(Cl)c1.O=CO
[1]
  Population Apoptotic (%): 74% and 64%
  Population Healthy Nuclei (%): 75% and 74%
  Population Normal (%): 90%
  Population Pyknosed Nuclei (%): 18% and 22%
  Total Cell Count: 602 and 632
[2]
  Population Apoptotic (%): 73% and 77%
  Population Healthy Nuclei (%): 78%
  Population Normal (%): 93% and 88%
  Total Cell Count: 459 and 415
[3]
  Population Apoptotic (%): 64% and 68%
  Population Healthy Nuclei (%): 79% and 75%
  Population Normal (%): 92% and 89%
  Total Cell Count: 818 and 876
[4]
  Population Apoptotic (%): 72% and 81%
  Population Healthy Nuclei (%): 76%
  Population Normal (%): 92% and 86%
  Total Cell Count: 492 and 449
[5]
  Population Apoptotic (%): 52% and 51%
  Population Healthy Nuclei (%): 76% and 82%
  Population Normal (%): 92% and 91%
  Population Pyknosed Nuclei (%): 3% and 4%
  Total Cell Count: 1931 and 1977
[6]
  Population Apoptotic (%): 75% and 74%
  Population Healthy Nuclei (%): 68%
  Population Normal (%): 83%
  Population Pyknosed Nuclei (%): 18%
  Total Cell Count: 551 and 447

## NC(=O)c1ccc(-c2nc(-c3ccc4c(c3)OCCO4)c(-c3ccccn3)[nH]2)cc1
[1]
  Population Apoptotic (%): 57% and 48%
  Population Fragmented Nuclei (%): 3%
  Population Healthy Nuclei (%): 83% and 85%
  Population Hoechst High Intensity Objects (%): 6% and 8%
  Population Membrane Permeable-Phenotype (%): 0% and 2%
  Population Mitochondria Different-Phenotype (%): 16% and 11%
  Population Mitotic Cells (%): 42% and 52%
  Population Normal (%): 93% and 91%
  Population Pyknosed Nuclei (%): 13% and 10%
  Population Tubulin-Different-Phenotype (%): 54% and 46%
  Total Cell Count: 656 and 747
[2]
  Population Apoptotic (%): 46% and 38%
  Population Fragmented Nuclei (%): 3%
  Population Healthy Nuclei (%): 87% and 88%
  Population Hoechst High Intensity Objects (%): 7% and 4%
  Population Membrane Permeable-Phenotype (%): 3% and 5%
  Population Mitochondria Different-Phenotype (%): 15% and 16%
  Population Mitotic Cells (%): 53% and 61%
  Population Normal (%): 92% and 95%
  Population Pyknosed Nuclei (%): 9% and 8%
  Population Tubulin-Different-Phenotype (%): 61% and 55%
  Total Cell Count: 620 and 572
[3]
  Population Apoptotic (%): 44% and 61%
  Population Fragmented Nuclei (%): 7% and 3%
  Population Healthy Nuclei (%): 85% and 87%
  Population Hoechst High Intensity Objects (%): 9% and 7%
  Population Membrane Permeable-Phenotype (%): 2% and 1%
  Population Mitochondria Different-Phenotype (%): 4% and 6%
  Population Mitotic Cells (%): 55% and 38%
  Population Normal (%): 90% and 92%
  Population Pyknosed Nuclei (%): 7% and 8%
  Population Tubulin-Different-Phenotype (%): 23% and 29%
  Total Cell Count: 1205 and 941
[4]
  Population Apoptotic (%): 48% and 44%
  Population Fragmented Nuclei (%): 4% and 3%
  Population Healthy Nuclei (%): 89% and 90%
  Population Hoechst High Intensity Objects (%): 7% and 8%
  Population Membrane Permeable-Phenotype (%): 4% and 3%
  Population Mitochondria Different-Phenotype (%): 9% and 5%
  Population Mitotic Cells (%): 51% and 55%
  Population Normal (%): 92% and 91%
  Population Pyknosed Nuclei (%): 6% and 5%
  Population Tubulin-Different-Phenotype (%): 39% and 37%
  Total Cell Count: 908 and 852
[5]
  Population Apoptotic (%): 14% and 25%
  Population Fragmented Nuclei (%): 16% and 11%
  Population Healthy Nuclei (%): 80% and 85%
  Population Hoechst High Intensity Objects (%): 10%
  Population Membrane Permeable-Phenotype (%): 5% and 1%
  Population Mitochondria Different-Phenotype (%): 0%
  Population Mitotic Cells (%): 85% and 74%
  Population Normal (%): 89%
  Population Pyknosed Nuclei (%): 2%
  Population Tubulin-Different-Phenotype (%): 11% and 15%
  Total Cell Count: 3179 and 2277
[6]
  Population Apoptotic (%): 6% and 9%
  Population Fragmented Nuclei (%): 10% and 9%
  Population Healthy Nuclei (%): 86% and 87%
  Population Hoechst High Intensity Objects (%): 7% and 8%
  Population Membrane Permeable-Phenotype (%): 5%
  Population Mitochondria Different-Phenotype (%): 1%
  Population Mitotic Cells (%): 93% and 90%
  Population Normal (%): 92% and 91%
  Population Pyknosed Nuclei (%): 3%
  Population Tubulin-Different-Phenotype (%): 21% and 23%
  Total Cell Count: 2159 and 1774

Source: ChEMBL document CHEMBL5303300, “EUbOPEN Chemogenomics Library - Multiplex” (2023)
